# Laboratory results as given in ChEMBL document CHEMBL4513216, “Probing the Open Global Health Chemical Diversity Library for Multistage-Active Starting Points for Next-Generation Antimalarials” (ACS Infect Dis, 2020).
# Assay: Toxicity liver stage against HepG2, at 10uM
# Type: cell-based
# Design: test concentration 10 uM, cell line HepG2-A16-CD81EGFP
# Details: human, HepG2-A16-CD81EGFP cells; read-out: INHIBITION
# Procedure, shortened: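 Uninfected HepG2-A16-CD81EGFP cells, 3 × 10^3 per well, 1536-well, plated on prespotted compound at 10 μM final, parasite-free screening media added to match infected plates; puromycin 10 μM positive, DMSO 0.5% negative; run in parallel with 48 h PbLuc assay at 37 °C, 5% CO2; viability by CellTiter-Glo luminescence, normalized to controls.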
row,SMILES,cytotoxicity at 10 µM
1,O=C(C[C@@H]1COC[C@H]2CN(C3CCC3)C[C@@H]12)NCc1cccnc1,12.9%
2,CN(C(=O)Cc1ccccc1Cl)C1CCN(c2ccccn2)CC1,-7.48%
3,Cn1cc(CC(=O)N2CCC(Nc3cccnn3)CC2)c2ccccc21,-9.24%
4,NC1CCCc2c1cnn2-c1cc(F)cc(F)c1 (centres undefined),6.54%
5,CC(C)c1nnc(NC(=O)Cc2ccc(F)cc2)[nH]1,-8%
6,CC(C)NC(=O)COc1nc(C(C)(C)C)no1,-7.48%
7,CCc1nnsc1C(=O)N1CCCC(COc2ccc(F)cc2)C1 (centres undefined),-155%
8,CCn1nc(C)c(NC(=O)CN2CCN(C(C)=O)CC2)c1C,-6.67%
9,Cc1cc(NCc2ccccc2CN2CCCCC2)n2ncnc2n1,-1.86%
10,CC1c2ncc(COCC3CC3)n2CCN1C(=O)c1ccnnc1 (centres undefined),4.66%
11,Cc1cc(CN(C)C(=O)NC2CCN(c3ncccn3)CC2)no1,-12.8%
12,CCc1nc(C)c(C(=O)NCCNC(=O)c2cccs2)s1,-1.45%
13,Cc1nn(C)c2cnn(Cc3ccc(C(=O)NCC4CCCO4)o3)c12 (centres undefined),9.37%
14,CC(=O)N(Cc1noc(C2CC2)n1)C1CCN(Cc2ccccn2)C1 (centres undefined),-5.72%
15,CCC(=O)NC(c1cccnc1)c1cc(C)ccc1C (centres undefined),-2.8%
16,O=C(CC1=CCCCC1)Nc1ccc(CN2C(=O)CCC2=O)cc1,0.719%
17,Cc1nnc(-c2cccc(N3CCC(NC(C)CC(C)C)CC3)c2)s1 (centres undefined),0.363%
18,O=C(Nc1cccnc1)[C@H]1COC[C@H]2CN(C3CCCC3)C[C@H]21,-20.1%
19,CNC(=O)CS(=O)(=O)C1CCN(S(=O)(=O)c2cccc(Cl)c2C)CC1,4.73%
20,O=C1OCCN1CCN1CCCN(Cc2ccccc2F)CC1,-7.11%
21,Cc1cc(CC(=O)N(CC2CN(C)CCO2)c2nccs2)no1 (centres undefined),-7.49%
22,COc1cc(N2C[C@H](C(=O)N3CCCC3)[C@@H]3CCO[C@@H]3C2)ncn1,-0.211%

row,SMILES,cytotoxicity at 10 µM
1,O=C1OCCCN1Cc1nc(-c2ccncc2)no1,6.77%
2,Cc1noc(C)c1C(=O)N(C)C(C)c1ccncc1 (centres undefined),0.66%
3,Cc1nn(C)c(N2CCOCC2)c1CNCc1ccc(C(C)O)cc1 (centres undefined),-4.93%
4,Cn1c(CN2CCCC(N3CCCCCC3)C2)cc(=O)n(C)c1=O (centres undefined),-1.85%
5,CNC(=O)N1C[C@@H]2C[C@H](C(=O)Nc3cccnc3)[C@H](C1)O2,-76.2%
6,Cc1nonc1CN(C)Cc1nc(-c2ccccc2Cl)oc1C,-3.04%
7,CCN1CCN(C(=O)Cn2ncc3c2c(C)nn3C(C)C)CC1,6.5%
8,CC(C)c1ncc2c(n1)CN(Cc1ccc(C(N)=O)cc1)CC2,-14.2%
9,Cc1ccc(-c2cc(N)c(=O)n(C(C)C(=O)NCC3CCCCC3)n2)s1 (centres undefined),-13.9%
10,COCCc1noc(-c2cn(CCc3ccccc3)nn2)n1,-2.56%
11,Cc1cc(C(=O)N2CCC3(CC2)C(=O)N(C)CCN3CC2CC2)c(C)o1,-96.5%
12,Cc1sc(NC(=O)CN2CCCC(c3ncc[nH]3)C2)c(C)c1C (centres undefined),28.1%
13,CCc1nc(C)cc(N2CCN(C(=O)[C@@H]3C[C@H]4C=C[C@@H]3C4)CC2)n1,5.68%
14,COc1cccc(-c2ncc(CN3CC[C@H](CO)[C@@H](O)C3)s2)c1,4.23%
15,N#Cc1cn[nH]c1NCc1cc(Cl)cc(Cl)c1O,19.1%
16,CCCNc1ncc(CN2C[C@@H]3CC[C@H]2CN(C2CCOCC2)C3)cn1,-7.84%
17,COCCNC(=O)c1ccc(NCc2csc(C)n2)cc1Cl,6.81%
18,COC1COC2(CCN(c3ccc(C#N)cc3)CC2)C1 (centres undefined),-79.6%
19,COc1ccc2c(C)c(C(=O)NC3CCN(S(C)(=O)=O)CC3)oc2c1,8.55%
20,COCC(=O)N1CCCC(C(=O)c2cnn(-c3ccc(F)cc3)c2N)C1 (centres undefined),9.71%
21,CCN(CC)c1ccc(-c2ccc(C)c(S(N)(=O)=O)c2)nn1,-7.99%
22,O=C(c1cnc(-c2ccccc2)nc1)N1CCOC2(CCCC2)C1,-1.39%

row,SMILES,cytotoxicity at 10 µM
1,O=C(CCCn1cccn1)N1C[C@@H](O)[C@H](Oc2cccc(F)c2)C1,5.75%
2,Cc1noc2ncnc(N3CCC(O)(Cn4ccnc4)CC3)c12,0.648%
3,CN1CCCN(C(=O)c2nnn(-c3ccc(C(F)(F)F)cc3)n2)CC1,-7.37%
4,CCCC(NC(=O)c1cncc(C)c1)c1nnn[nH]1 (centres undefined),-15.5%
5,CN(Cc1ccsc1)C(=O)c1cc2c([nH]c1=O)CCCC2=O,-6.88%
6,Cc1ccc(-c2noc(CN3CCc4nn(C)c(=O)cc4C3)n2)cc1,-8.78%
7,O=C(NCCNC(=O)C1CCCCC1)NCCn1cccc1,2.89%
8,Cn1nc2c(cc1=O)CN(Cc1coc(-c3ccc(F)cc3)n1)CC2,-11.5%
9,CCN(CC)Cc1cc(C(=O)N2CCCC(CC)(C(=O)O)C2)c(C)o1 (centres undefined),7.25%
10,CC1CN(CC(=O)NCc2ccc(F)cc2)CCN1c1nccs1 (centres undefined),-1.22%
11,CCC(CC(=O)Nc1ccc2c(c1)CC(=O)N2)c1ccccc1 (centres undefined),-1.06%
12,CNC(=O)CN(C)C(=O)c1cc(Cl)c(Cl)n1C,4.4%
13,CC(=O)N1CCCC(c2ccc(C(=O)NC3CCCC3)cn2)C1 (centres undefined),0.692%
14,COc1cccc(CNC(=O)CCC2=Nc3ccccc3S(=O)(=O)N2)c1,4.19%
15,CCN1CCOC(CNCc2cnc(C(C)(C)C)s2)C1 (centres undefined),-2.24%
16,COCCN1CCCn2c(nc(Cn3cncn3)cc2=O)C1,3.39%
17,Cc1cc(NC(=O)CN2C(=O)CC(C)(C)c3ccccc32)no1,-3.29%
18,c1ccc(CN2CCC3(CC2)CN(c2ccccn2)CCO3)nc1,-6.38%
19,CCOc1ncccc1CNC(=O)NCCNC(=O)c1ccco1,1.16%
20,CN(C)C(=O)c1ccc(C2CCCNC2)nc1 (centres undefined),-20.7%
21,CSc1ccc(CN(C)C(=O)c2cc3c([nH]c2=O)CCCC3=O)cc1,-1.25%
22,CN1CCN(C(=O)[C@H]2C[C@H]3[C@H](CCN3Cc3cccs3)O2)CC1,-7.64%

row,SMILES,cytotoxicity at 10 µM
1,CCN(Cc1ccc(C(C)=O)cc1)CC1CCOCC1,-2.69%
2,O=C(CC1CCCCC1)N1CCC(c2ncc3c(n2)CCNC3)CC1,-8.21%
3,CCc1nc(CN2CCCN(C(=O)c3ccccc3)CC2)cs1,7.41%
4,CCN1CCN(S(=O)(=O)c2cc(C)c(Cl)cc2Cl)CC1,-2.67%
5,CCn1ccnc1CN1CCN(c2ncnc3ccccc23)CC1,-1.8%
6,CCn1ncc2c1C(COC)CN(Cc1ccc(OC)cc1)C2 (centres undefined),11.4%
7,O=C(CCC1CCCO1)NCc1ccc(Br)cc1F (centres undefined),1.6%
8,Cc1cc(CN2CC[C@H]3C[C@H](C(=O)Nc4cccnc4C)O[C@@H]3C2)no1,-67%
9,O=C(Nc1c(F)cccc1F)N1CC(c2nc(C3CC3)no2)C1,-1.65%
10,COCC(=O)NC1CC2(CCN(CC3CC3)CC2)Oc2ccccc21 (centres undefined),-2.6%
11,CC(C)CN1CCCC1c1ccc(C(=O)Nc2ccc3[nH]nnc3c2)s1 (centres undefined),19.1%
12,CCNC(=O)C(C)Oc1ccc(N(C)S(C)(=O)=O)cc1 (centres undefined),1.07%
13,CCC(=O)c1ccc(Br)cc1NN1c2cc(Br)ccc2C(=O)C1(C)OC (centres undefined),78.6%
14,CCOC(C)c1nc(Cn2cc(C(=O)NC)ccc2=O)cs1 (centres undefined),-0.315%
15,Cc1cn2c(=O)c(-c3ccnc(N4CCC[C@@H]4CO)n3)cnc2s1,-9.52%
16,Cc1nc(CN2CCN(CC(O)CN3CCOCC3)CC2)oc1C (centres undefined),5.92%
17,COc1ccc2c(c1OC)Cc1c-2nc(N)c(C#N)c1C1CCOC1 (centres undefined),28.6%
18,Cc1noc(C)c1CNC(=O)N1CCCC(C)CC1 (centres undefined),-7.31%
19,CCC(CO)NC(=O)Nc1ccc(OCC(F)(F)F)c(C)c1 (centres undefined),10.9%
20,Cn1nccc1C1CCN(Cc2ccn(-c3ccccc3)n2)CC1,17.3%
21,CC(C)N(C)Cc1ncn2c1CN(S(=O)(=O)c1cccs1)CCC2,3.62%
22,Cc1nnc(C(NS(=O)(=O)c2cc(C#N)ccc2C)C(C)C)[nH]1 (centres undefined),4.98%

row,SMILES,cytotoxicity at 10 µM
1,COCC(O)CN(C)c1ccnc2cc(F)ccc12 (centres undefined),-2.63%
2,Cc1ccc(CNC(=O)NCC(=O)NC(C)(C)C)c(N2CCCC2)c1,5.68%
3,Cc1nc(NS(=O)(=O)c2cccc(F)c2C)no1,5.3%
4,O=C(NC1(C(=O)NC2CCCC2)CCCC1)c1ccc2[nH]ncc2c1,4.73%
5,Cc1cc(NC(=O)CN2CCc3cncnc3C2)no1,-11.5%
6,CN(Cc1cc[nH]n1)C(=O)c1cn(Cc2c(F)cccc2F)nn1,7.29%
7,CSc1ncccc1C(=O)N(C)C(C)Cc1ccccn1 (centres undefined),2.28%
8,CCCNC(=O)C(C)n1nc(-c2ccc(C)o2)cc(N)c1=O (centres undefined),-1.15%
9,CCn1cc(NC(=O)C2CCN(CC(=O)NCC(C)C)CC2)cn1,-7.52%
10,COc1cccc2ccc(CN3CCN(c4ccncc4)CC3)nc12,-1.36%
11,CCN(c1ccc(C(=O)NCCCN2CCCCC2)cc1)S(=O)(=O)CC,7.91%
12,c1ccc(Cc2noc(CN3CCCC(Cn4cncn4)C3)n2)cc1 (centres undefined),-2.38%
13,CCCc1nnc(SCC(=O)Nc2cc(C(C)(C)C)nn2C)[nH]1,10.7%
14,CCCC(NC(=O)c1ccccc1Br)c1nnn[nH]1 (centres undefined),-1.8%
15,OCC1CCCCN1CCn1ccnc1-c1nc2ccccc2[nH]1 (centres undefined),8.89%
16,CCN1CC[C@@]2(C(=O)N3CCOCC3)CCN(S(=O)(=O)CC)CC[C@@H]12,8.92%
17,O=C(O)[C@@H]1CN(Cc2c[nH]c(CC3CCCC3)n2)C[C@H]1c1ccccn1,3.86%
18,CCc1ccc(C2c3nc[nH]c3CCN2Cc2nccn2CC)nc1 (centres undefined),-0.123%
19,Cn1nc(C(=O)NCc2ccc(Cl)cc2)c2c1CCS(=O)(=O)C2,5.01%
20,CN(C)C[C@H]1C[C@@H](CO)CN(C(=O)c2cc(=O)[nH]c3cc(F)ccc23)C1,-4.16%
21,O=C(COc1ccc(Br)cc1F)Nc1cn[nH]c1,-24.1%
